From ChEMBL document CHEMBL3407346, “Design, synthesis, and biological evaluation of sulfonyl acrylonitriles as novel inhibitors of cancer metastasis and spread” (J Med Chem, 2015)

Experiments:
[1] = Cytotoxicity against human SU86 cells co-cultured with human mesothelial cells at 10 uM after 4 hrs by firefly luciferase assay relative to control; type: functional
In short: (§1)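 Co-culture of luciferase-transduced cancer cells (puromycin/G418-selected retroviral pLuc) with confluent human mesothelial monolayers. Suspended cancer cells plus 10 µM compound (final) or DMSO were overlaid for 4 h. Non-adherent cells were washed off and surviving adherent cells quantified by firefly luciferase luminescence. Efficacy = treated/DMSO luminescence ratio; mean±SEM, n=3.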

[2] = Cytotoxicity against human BxPC3 cells co-cultured with human mesothelial cells at 10 uM after 4 hrs by firefly luciferase assay relative to control; type: functional, BXPC-3; in short: as §1
[3] = system: A2780; assay: Cytotoxicity against human A2780 cells co-cultured with human mesothelial cells at 10 uM after 4 hrs by firefly luciferase assay relative to control; type: functional; in short: as §1
[4] = Cytotoxicity against human SKOV3 cells co-cultured with human mesothelial cells at 10 uM after 4 hrs by firefly luciferase assay relative to control; type: functional, SK-OV-3; in short: as §1

Row | SMILES | Ratio [1] | Ratio [2] | Ratio [3] | Ratio [4]
1 | CC(C)(c1ccc(S(=O)(=O)/C=C/C#N)cc1)c1nnc(C2CCCCC2)o1 | 0.27 | 0.13 | 0.02 | 0.28
2 | CC(C)(C(=O)NCc1ccc(-n2cccn2)cc1)c1ccc(S(=O)(=O)/C=C/C#N)cc1 | 0.49 | 0.48 | 0.34 | 0.84
3 | N#C/C=C/S(=O)(=O)c1ccc(C2(C(=O)Nc3ccccc3)CCC2)cc1 | 0.35 | 0.12 | 0.17 | 0.39
4 | COc1ccccc1CNC(=O)C(C)(C)c1ccc(S(=O)(=O)/C=C/C#N)cc1 | 0.21 | 0.07 | 0.01 | 0.27
5 | N#C/C=C/S(=O)(=O)c1ccc(C2(C(=O)NC3CCCCC3)CC2)cc1 | 0.34 | 0.28 | 0.09 | 0.23
6 | N#C/C=C/S(=O)(=O)c1ccc(C2(C(=O)NC3CCCCC3)CCOCC2)cc1 | 1 | 0.67 | 1.12 | 0.88
7 | CC(C)(C(=O)NCc1ccccc1F)c1ccc(S(=O)(=O)/C=C/C#N)cc1 | 0.2 | 0.15 | 0.03 | 0.3
8 | N#C/C=C/S(=O)(=O)c1ccc(C2(C(=O)NCc3ccc(Cl)cc3)CCC2)cc1 | 0.36 | 0.21 | 0.13 | 0.3
9 | CC(C)(C(=O)NC1CCCCC1)c1ccc(S(=O)(=O)/C=C/C#N)cn1 | 0.61 | 0.16 | 0.16 | 0.58
10 | COc1cccc(CNC(=O)C(C)(C)c2ccc(S(=O)(=O)/C=C/C#N)cc2)c1 | 0.3 | 0.09 | 0.03 | 0.25
11 | CCNc1nnc(C(C)(C)c2ccc(S(=O)(=O)/C=C/C#N)cc2)o1 | 0.96 | 1.02 | 0.86 | 1.12
12 | Cc1ccc2oc(COc3ccc(S(=O)(=O)/C=C/C#N)cc3C(C)(C)C)nc2c1 | 0.56 | 0.24 | 0.09 | 0.36
13 | C[C@H](NC(=O)C(C)(C)c1ccc(S(=O)(=O)/C=C/C#N)cc1)c1ccccc1 | 0.32 | 0.27 | 0.13 | 0.67
14 | N#C/C=C/S(=O)(=O)c1ccc(C2(C(=O)NCc3ccc(F)cc3)CC2)cc1 | 0.64 | 0.34 | 0.06 | 0.43
15 | C[C@@H](NC(=O)C(C)(C)c1ccc(S(=O)(=O)/C=C/C#N)cc1)c1ccccc1 | 0.21 | 0.21 | 0.1 | 0.64
16 | CC(C)(C(=O)NCc1ccc(S(C)(=O)=O)cc1)c1ccc(S(=O)(=O)/C=C/C#N)cc1 | 1.09 | 0.99 | 0.95 | 0.78
17 | CN(Cc1ccc(F)cc1)C(=O)C(C)(C)c1ccc(S(=O)(=O)/C=C/C#N)cc1 | 0.23 | 0.11 | 0.02 | 0.22
18 | COc1cccc(NC(=O)COc2ccc(S(=O)(=O)/C=C/C#N)cc2C(C)(C)C)c1 | 0.37 | 0.17 | 0.03 | 0.29

Row | SMILES | Ratio [1] | Ratio [2] | Ratio [3] | Ratio [4]
19 | CC(C)(C(=O)NCC#Cc1ccccc1)c1ccc(S(=O)(=O)/C=C/C#N)cc1 | 0.5 | 0.14 | 0.07 | 0.4
20 | Cc1cnc(C(C)(C)c2ccc(S(=O)(=O)/C=C/C#N)cc2)o1 | 0.37 | 0.09 | 0.03 | 0.26
21 | CC(C)(C(=O)N1CCCCC1)c1ccc(S(=O)(=O)/C=C/C#N)cc1 | 0.51 | 0.25 | 0.08 | 0.51
22 | CC(C)(C(=O)N[C@H]1CCCCNC1=O)c1ccc(S(=O)(=O)/C=C/C#N)cc1 | 0.97 | 0.82 | 0.84 | 0.85
23 | CC(C)(C(=O)NCC(F)F)c1ccc(S(=O)(=O)/C=C/C#N)cc1 | 0.81 | 0.82 | 0.86 | 1.13
24 | CC(C)(C)c1cc(S(=O)(=O)/C=C/C#N)ccc1OCC(=O)NCc1ccc(F)cc1 | 0.28 | 0.1 | 0.02 | 0.23
25 | COCCOCc1ccc(NC(=O)C(C)(C)c2ccc(S(=O)(=O)/C=C/C#N)cc2)cc1 | 0.66 | 0.4 | 0.26 | 0.6
26 | CC(C)(C)c1cc(S(=O)(=O)/C=C/C#N)ccc1OCC(=O)O | 0.97 | 0.81 | 1.05 | 0.92
27 | CC(C)(C)c1cccc(S(=O)(=O)/C=C/C#N)c1 | 0.13 | 0.08 | 0.1 | 0.35
28 | CC(C)(c1ccc(S(=O)(=O)/C=C/C#N)cc1)c1nnc(Nc2ccccc2)o1 | 0.62 | 0.39 | 0.22 | 0.65
29 | CC(C)(C(=O)Nc1ccccc1)c1ccc(S(=O)(=O)/C=C/C#N)cc1 | 0.52 | 0.22 | 0.17 | 0.55
30 | CC(C)(C)c1ccc2cc(S(=O)(=O)/C=C/C#N)ccc2n1 | 0.45 | 0.22 | 0.04 | 0.35
31 | CC(C)(C(=O)NCc1ccc(S(N)(=O)=O)cc1)c1ccc(S(=O)(=O)/C=C/C#N)cc1 | 1.11 | 1 | 1 | 0.96
32 | N#C/C=C/S(=O)(=O)c1ccc(C2(C(=O)Nc3ccccc3)CCOCC2)cc1 | 0.92 | 0.85 | 0.87 | 0.97
33 | CC(C)(c1ccc(S(=O)(=O)/C=C/C#N)cc1)c1nc2ccccc2[nH]1 | 1.04 | 1.01 | 1.07 | 1.1
34 | N#C/C=C/S(=O)(=O)c1ccc(C2(C(=O)NCc3ccc(Cl)cc3)CCOCC2)cc1 | 0.66 | 0.3 | 0.46 | 0.71
35 | CC(C)(C(=O)NCc1cccc(F)c1)c1ccc(S(=O)(=O)/C=C/C#N)cc1 | 0.24 | 0.17 | 0.05 | 0.3
36 | CC(C)(C(=O)NCCc1ccccc1)c1ccc(S(=O)(=O)/C=C/C#N)cc1 | 0.29 | 0.15 | 0.1 | 0.56
